TAAR1 antag – human TAAR1 antagonists, primary screen, Fluo-8 calcium fluorescence, CHO RD-HGA16 cells | 360,000 compounds, 1.5% hits | antagonist | inhibition, % at 3 µM;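 active means inhibition above a per-plate cutoff, the mean inhibition of test compounds on that plate plus 3 SD, cut at about 49% in these data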
Target sequence (Q96RJ0 whole entry, looked up): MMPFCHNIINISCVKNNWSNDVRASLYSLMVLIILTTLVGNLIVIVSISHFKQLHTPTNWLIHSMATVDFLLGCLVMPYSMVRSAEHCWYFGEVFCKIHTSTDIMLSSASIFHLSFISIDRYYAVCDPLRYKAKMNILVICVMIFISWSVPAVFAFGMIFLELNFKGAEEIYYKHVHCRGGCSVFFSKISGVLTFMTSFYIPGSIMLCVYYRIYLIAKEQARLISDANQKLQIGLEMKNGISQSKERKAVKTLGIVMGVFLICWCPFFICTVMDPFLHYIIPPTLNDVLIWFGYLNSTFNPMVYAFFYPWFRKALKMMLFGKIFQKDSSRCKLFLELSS
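Material: RD-HGA16 CHO cells with stable hTAAR1 and Gα16; Dosing: single nominal final test compound concentration of 3 µM; Schedule: seeding 17-24 h prior, 75-min 37 °C, 30-min RT dye loading; Detection: kinetic Fluo-8 calcium fluorescence measurement; Measure: % inhibition from peak post-agonist over basal fluorescence ratio; Benchmarks: vehicle and agonist controls.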
m5-HT2A agonist – mouse Htr2a agonists via beta-arrestin recruitment, primary screen, cell-based, luminescence | 5-hydroxytryptamine receptor 2A (Mus musculus), P35363 | CHO-K1 mHTR2A beta-arrestin complementation; percent of 30 µM serotonin response | activation, % at 7.6 µM | 360,000 compounds, 0.66% hits;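 active means activation above a run cutoff, the mean activation of all tested compounds plus 3 SD, cut at about 14% in these data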
TAAR1 ag – human TAAR1 agonists, primary screen, Fluo-8 calcium fluorescence, CHO RD-HGA16 cells. AID 624467, 2012. vehicle wells 0%, saturating PEA agonist 100%. activation, % at 3 µM. 360,000 compounds, 0.99% hits. Trace amine-associated receptor 1 (Homo sapiens), Q96RJ0;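 active means activation above the mean activation of all test compounds in the run plus 3 SD, cut at about 38% in these data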
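test system = CHO RD-HGA16 cells carrying human TAAR1 plus Gα16 | schedule = 17-24 h seeding, 75 min 37 °C dye, 30 min RT | compound dosing = 3 µM single concentration | control set = DMSO and PEA EC100 | replicates = n 1 | signal = Fluo-8 fluorescence, 5 s baseline then 140 s kinetic read | measure = percent activation vs PEA EC100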
CHRM1 agonist – human M1 muscarinic receptor agonists, primary screen, Fluo-8 calcium fluorescence, CHO-K1 cells, HTS | 360,000 compounds, 0.33% hits | Muscarinic acetylcholine receptor M1 (Homo sapiens), P11229 | CHO-K1 hM1, agonist mode; 0% DMSO, 100% acetylcholine EC100 | activation, % at 3 µM;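 active means activation above the run's mean compound activation plus 3 SD, cut at about 16% in these data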;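 further: peak over basal fluorescence ratio within a 140 s kinetic read after compound addition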
M1 antag – human M1 muscarinic receptor antagonists, primary screen, CHO-K1 cells, Fluo-8 calcium fluorescence, 1536-well | Muscarinic acetylcholine receptor M1 (Homo sapiens), P11229 | CHO-K1 hM1, ACh EC80 antagonist | inhibition, % at 3 µM | 360,000 compounds, 1.3% hits;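 active means percent inhibition above its own plate's cutoff, namely the mean of that plate's compound wells plus 3 SD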;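 further: peak over basal fluorescence ratio during 140 s after agonist addition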
CHRM1 PAM – human M1 muscarinic receptor positive allosteric modulators, primary screen, CHO-K1 cells, Fluo-8 calcium fluorescence, 1536-well. 360,000 compounds, 0.088% hits. CHO-K1 hM1, ACh EC20; 0% = ACh EC20, 100% = maximal ACh. activation, % at 3 µM. Muscarinic acetylcholine receptor M1 (Homo sapiens), P11229; in the data active means activation above about 19%, passing the limit was not always enough
Numbers stand for hits; n = inactive; x = no result given; + = active, no number; ! = not confirmed by another sample. Only some compounds are listed: those with a hit (about 3.9% of all), similar ones and a draw of the others.

SMILES	TAAR1 antag	m5-HT2A agonist	TAAR1 ag	CHRM1 agonist	M1 antag	CHRM1 PAM
CCCN(CCC)CCCOC(=O)c1ccc(Cl)cc1Cl	n	n	n	n	68	n
Cc1ccc2c(c1)N(C(=O)CSc1nncn1C)C(C)(C)c1ssc(=S)c1-2	n	n	n	n	41	n
O=C(Nc1ccccc1)c1nc[nH]c1C(=O)Nc1ccccc1F	n	n	n	n	n	n
O=C(Nc1ccc(S(=O)(=O)N2CCCC2)cc1)C1CCN(S(=O)(=O)c2ccc(F)cc2)CC1	n	n	n	17	n	n
COc1ccc(NC(=O)c2ccc(Cl)c(S(=O)(=O)N3CCc4ccccc4C3)c2)cn1	66	n	n	n	18	n
COc1ccc(Cl)cc1C(=O)NCC(c1ccco1)N1CCCC1 (stereo unspecified)	n	n	n	n	n	n
O=S(=O)(Nc1cccnc1)c1ccccc1	n	n	n	n	n	n
CC(C)(C)c1oc(C(=O)O)cc1CN1CCOCC1	n	n	n	n	n	n
CN1CCN(C(=O)c2cc3c(s2)-c2ccccc2S(=O)(=O)C3)CC1	n	n	n	n	n	n
CCOc1ccc(C(=O)NC(=S)Nc2ccccn2)cc1[N+](=O)[O-]	n	n	n	n	n	n
CC1CCC(C(C)C)C(OC(=O)Cn2c(-c3ccccc3)[n+](C)c3ccccc32)C1 (stereo unspecified)	n	n	n	n	43!	n
COc1ccc(N=C2NC(=O)S/C2=C\c2ccc(N(C)C)cc2)cc1	57.6	n	n	n	n	n
CCN1/C(=C/c2ccc3cc(C)ccc3[n+]2CC)Sc2cc(C)c(C)cc21	n	n	n	n	39.5	n
Nc1ncnc2c1ncn2[C@@H]1O[C@H](C(=O)Nc2ccc(C(=O)N3CCCCC3)cc2)[C@@H](O)[C@H]1O	n	n	n	n	n	n
CC1=CC(=O)C=C(C)C1=NOS(=O)(=O)c1ccccc1	52	n	n	n	18	n
CCCOc1ccc(N2C(=O)CC(SC(=NCC)NCC)C2=O)cc1 (stereo unspecified)	n	n	n	n	n	n
O=C(O)c1cc(-n2[nH]c(=O)c3ccccc3c2=O)ccc1Cl	n	n	n	n	n	n
O=C(CSCC(=O)Nc1nc(-c2ccc3c(c2)OCO3)cs1)Nc1nccs1	54.1	n	n	n	n	n
O=C(CCN1C(=O)/C(=C/c2ccccc2)SC1=S)NNC(=O)c1cccnc1	60	n	n	n	n	n
C=CCOc1ccc(/C=C\c2nc(O)c([N+](=O)[O-])c(=O)[nH]2)cc1OCC	n	n	n	n	n	27
CCOC(=O)C1CCCN(C(=O)Nc2ccccc2)C1 (stereo unspecified)	n	n	n	54	n	n
O=C(c1ccc(COc2ccc(Cl)cc2)o1)N1CCN(Cc2ccc3c(c2)OCO3)CC1	52.5	n	n	n	n	n
COc1ccc(N2CCN(C(=O)CNC(=O)c3cccc(Br)c3)CC2)cc1	n	n	n	n	n	n
Cc1ccccc1OCCCN1C(=O)C(=O)c2cccc(C)c21	n	n	n	22	n	n
O=C1N[C@@H](c2ccccc2)COC(=O)[C@@H](Cc2ccc(F)cc2)CC/C=C/C[C@@H]1CC(=O)N(CCO)Cc1ccccc1	n	n	n	n	n	n
SMILES	TAAR1 antag	m5-HT2A agonist	TAAR1 ag	CHRM1 agonist	M1 antag	CHRM1 PAM
COc1ccc(C(N)c2csc(Nc3nncc4ccccc34)n2)cc1 (stereo unspecified)	n	n	42.0	n	n	n
COc1cc(CNC2CCCCCCC2)c(Br)cc1OCCO	n	n	n	n	n	n
O=C(Cc1ccc(Cl)cc1)N1CCN(c2ccccc2)CC1	n	n	n	n	n	n
Cc1cccc(-n2c(C)c(C)c3c(N)ncnc32)c1	n	n	n	n	n	n
CCOc1ccc(-n2nnc3c(=O)n(CC(=O)N4CCCc5ccccc54)cnc32)cc1	n	n	n	n	74	n
c1ccc2c(c1)OC(CCCN1CCCCC1)c1ccccc1S2 (stereo unspecified)	n	n	n	n	46	n
CCOC(=O)[C@]12CCCC=C1N(Cc1ccc3c(c1)OCO3)C(=O)[C@H](CC(=O)N1CCCC1)C2	n	n	n	x	x	x
CC(=O)OC[C@]12CC[C@H]3[C@@](C)(CC[C@H]4C(C)(C)CCC[C@]34C)[C@@H]1CC(C1=CC(=O)OC1O)O2 (stereo partly specified)	60	n	n	n	n	n
CN(c1ccccc1C(=O)Nc1ccc(CC#N)cc1)S(=O)(=O)c1ccccc1	n	n	n	n	n	n
CC(OC(=O)CCCN=C1NS(=O)(=O)c2ccccc21)C(=O)N(C)c1ccccc1 (stereo unspecified)	n	n	n	n	n	n
COC(=O)c1ccc(NC(=S)NC2CCc3ccccc32)cc1 (stereo unspecified)	n	n	n	n	n	n
CCC(C#CCN1CCCCC1)(CC)OCCC#N	n	n	n	n	62.6	n
N#C/C(=C/c1ccc(F)cc1)c1nnc(NC(=O)c2ccccc2)s1	n	n	n	n	n	n
COc1ccc(CCNC(=O)c2ccc(CSc3ccc(Cl)cc3)o2)cc1OC	65.9	n	n	x	x	x
Cc1ccc(C(C)C)c(OCC(=O)Nc2ccccc2N2CCN(C)CC2)c1	n	n	n	n	n	n
Cc1ccc2oc(=O)c3cc(C(=O)NCCCN4CCc5ccccc5C4)sc3c2c1	n	n	n	n	24.9	n
CN(Cc1ccccc1)CC1C2CCC(C2)C1O (stereo unspecified)	n	n	n	n	n	n
CCOC(=O)C1CCCN(C(=O)C2CCN(C(=O)Nc3ccccc3)CC2)C1 (stereo unspecified)	n	n	n	n	n	n
CC1=CC(=O)C(C(C)C)=C/C1=N/OS(=O)(=O)c1ccccc1	n	n	n	n	61	n
Cc1cnc(CNC(=O)c2ccc3oc(C(C)C)nc3c2)[nH]1	n	n	n	n	n	n
CCN(CCn1cccn1)C(=O)c1cc(COc2cc(C)ccc2C)on1	n	n	n	n	n	n
Cc1cc(C)c2nc(N3CCC(C(=O)NCCCN4CC(C)CC(C)C4)CC3)sc2c1 (stereo unspecified)	n	n	n	n	82	n
